{"source": "ChEMBL document CHEMBL1129059", "about": "“Antitumor properties of some 2-[(dimethylamino)methyl]phenylgold(III) complexes” (J Med Chem, 1996)", "key": {"Mus musculus [1]": {"system": "Mus musculus", "experiment": "Compound was evaluated for antitumor activity (RTV) in HT1376 carcinoma Xenograft, at a dosage 25 mg/kg on day 14", "type": "functional, organism-based", "set-up": "dose 25 mg/kg", "in_short": "(§1)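 HT1376 tumor fragments implanted subcutaneously in nude mice flanks; mice with established palpable tumors randomized into groups of 6 (controls 10). Compounds given intraperitoneally as suspensions in 0.5% carboxymethylcellulose in 0.9% saline, on days 0, 7, 14 and 21. Tumor dimensions on days 0, 7, 14, 21, 28. RTV = 100(mean tumor volume at assessment)/(mean start volume).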"}, "Mus musculus [2]": {"system": "Mus musculus", "experiment": "Compound was evaluated for antitumor activity (T/C) in HT1376 carcinoma Xenograft, at a dosage 25 mg/kg on day 7", "type": "functional, organism-based", "set-up": "dose 25 mg/kg", "in_short": "(§2)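 Nude mice carrying subcutaneous flank HT1376 fragments; treatment began once tumors were established and palpable, randomized into groups of 6 treated and 10 control mice. Dosing was ip as a suspension in 0.5% carboxymethylcellulose in 0.9% saline on days 0, 7, 14 and 21, at the MTD and two 2-fold dilutions. Tumors were measured on days 0-28. RTV = 100(mean volume at assessment)/(mean start volume); T/C = treated RTV/control RTV.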"}, "Mus musculus [3]": {"system": "Mus musculus", "experiment": "Compound was evaluated for antitumor activity (T/C) in HT1376 carcinoma Xenograft, at a dosage 6.25 mg/kg on day 21", "type": "functional, organism-based", "set-up": "dose 6.25 mg/kg", "in_short": "as §2"}, "Mus musculus [4]": {"system": "Mus musculus", "experiment": "Compound was evaluated for antitumor activity (T/C) in HT1376 carcinoma Xenograft, at a dosage 6.25 mg/kg on day 28", "type": "functional, organism-based", "set-up": "dose 6.25 mg/kg", "in_short": "as §2"}, "Mus musculus [5]": {"system": "Mus musculus", "experiment": "Compound was evaluated for antitumor activity (T/C) in HT1376 carcinoma Xenograft, at a dosage 12.5 mg/kg on day 28", "type": "functional, organism-based", "set-up": "dose 12.5 mg/kg", "in_short": "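Subcutaneous HT1376 xenografts in nude mice, 6 per treated group and 10 controls. Intraperitoneal dosing as suspensions in 0.5% carboxymethylcellulose/0.9% saline on days 0, 7, 14, 21; tumors measured weekly to day 28. T/C = RTV of treated group / RTV of untreated control group; significance by t-test at the 5% level.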"}, "Mus musculus [6]": {"system": "Mus musculus", "experiment": "Compound was evaluated for antitumor activity (T/C) in PNX/109/TC carcinoma Xenograft, at a dosage 20 mg/kg on day 14", "type": "functional, organism-based", "set-up": "dose 20 mg/kg", "in_short": "(§3)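 PNX/109/TC (CH1) ovarian tumor fragments implanted subcutaneously in the flanks of nude mice. Once tumors were palpable, mice were randomized into 6 per treated group and 10 controls. Dosing was ip in arachis oil on days 0, 7, 14 and 21, at the MTD and two 2-fold dilutions, with tumor dimensions taken on days 0, 7, 14, 21 and 28. T/C is treated RTV over control RTV, with RTV relative to start volume.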"}, "Mus musculus [7]": {"system": "Mus musculus", "experiment": "Compound was evaluated for antitumor activity (T/C) in PNX/109/TC carcinoma Xenograft, at a dosage 20 mg/kg on day 21", "type": "functional, organism-based", "set-up": "dose 20 mg/kg", "in_short": "as §3"}, "Mus musculus [8]": {"system": "Mus musculus", "experiment": "Compound was evaluated for antitumor activity (T/C) in PNX/109/TC carcinoma Xenograft, at a dosage 20 mg/kg on day 28", "type": "functional, organism-based", "set-up": "dose 20 mg/kg", "in_short": "as §3"}, "Mus musculus [9]": {"system": "Mus musculus", "experiment": "Compound was evaluated for antitumor activity (T/C) in PNX/109/TC carcinoma Xenograft, at a dosage 5 mg/kg on day 28", "type": "functional, organism-based", "set-up": "dose 5 mg/kg", "in_short": "as §3"}, "Mus musculus [10]": {"system": "Mus musculus", "experiment": "Compound was evaluated for antitumor activity (T/C) in PNX/109/TC carcinoma Xenograft, at a dosage 5 mg/kg on day 7", "type": "functional, organism-based", "set-up": "dose 5 mg/kg", "in_short": "as §3"}, "Mus musculus [11]": {"system": "Mus musculus", "experiment": "Compound was evaluated for antitumor activity (RTV) in HT1376 carcinoma Xenograft, at a dosage 12.5 mg/kg on day 21", "type": "functional, organism-based", "set-up": "dose 12.5 mg/kg", "in_short": "as §1"}, "Mus musculus [12]": {"system": "Mus musculus", "experiment": "Compound was evaluated for antitumor activity (RTV) in HT1376 carcinoma Xenograft, at a dosage 12.5 mg/kg on day 7", "type": "functional, organism-based", "set-up": "dose 12.5 mg/kg", "in_short": "as §1"}, "Mus musculus [13]": {"system": "Mus musculus", "experiment": "Compound was evaluated for antitumor activity (RTV) in PNX/109/TC carcinoma Xenograft, at a dosage 10 mg/kg on day 28", "type": "functional, organism-based", "set-up": "dose 10 mg/kg", "in_short": "(§4)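 PXN/109/TC (CH1) ovarian tumor fragments implanted subcutaneously in nude mice flanks; established palpable tumors, groups of 6 (controls 10). Dosed intraperitoneally as suspension in arachis oil on days 0, 7, 14, 21. Tumors measured days 0, 7, 14, 21, 28. RTV = 100(mean tumor volume at assessment)/(mean start volume).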"}, "Mus musculus [14]": {"system": "Mus musculus", "experiment": "Compound was evaluated for antitumor activity (RTV) in PNX/109/TC carcinoma Xenograft, at a dosage 20 mg/kg on day 7", "type": "functional, organism-based", "set-up": "dose 20 mg/kg", "in_short": "as §4"}, "[15]": {"experiment": "Range is evaluated. (Highest IC50/Lowest IC50)", "type": "functional"}, "Mus musculus [16]": {"system": "Mus musculus", "experiment": "Compound was evaluated for antitumor activity (T/C) in PNX/109/TC carcinoma Xenograft, at a dosage 10 mg/kg on day 28", "type": "functional, organism-based", "set-up": "dose 10 mg/kg", "in_short": "as §3"}}, "note": "Values joined by “and” are separate entries in the source; they are usually repeats but may differ in a detail not shown here. Identical values can stand only once."}
{"substance": "Acetato[2-(dimethylamino)methyl]phenyl-C,N]gold-(III)", "values": [{"measurement": "RTV", "setting": "Mus musculus [1]", "result": 454}, {"measurement": "T/C", "setting": "Mus musculus [2]", "result": 0.93}, {"measurement": "T/C", "setting": "Mus musculus [3]", "result": 1.07}, {"measurement": "T/C", "setting": "Mus musculus [4]", "result": 1.16}, {"measurement": "T/C", "setting": "Mus musculus [5]", "result": 0.75}, {"measurement": "T/C", "setting": "Mus musculus [6]", "result": 0.57}, {"measurement": "T/C", "setting": "Mus musculus [7]", "result": 0.51}, {"measurement": "T/C", "setting": "Mus musculus [8]", "result": 0.77}, {"measurement": "T/C", "setting": "Mus musculus [9]", "result": 1.08}, {"measurement": "T/C", "setting": "Mus musculus [10]", "result": 0.69}, {"measurement": "RTV", "setting": "Mus musculus [11]", "result": 682}, {"measurement": "RTV", "setting": "Mus musculus [12]", "result": 212}, {"measurement": "RTV", "setting": "Mus musculus [13]", "result": 833}, {"measurement": "RTV", "setting": "Mus musculus [14]", "result": 173}, {"measurement": "Range", "setting": "[15]", "result": "21.6 and 31"}, {"measurement": "T/C", "setting": "Mus musculus [16]", "result": 1.34}]}
